High-throughput results deposited in PubChem by several laboratories.
Most compounds without a hit are left out; they make up all but 9.6% or so of the library.
TNAP inh no acc = inhibitors of human TNAP without phosphate acceptor; P05186; purified TNAP, CDP-star luminescence, 30 min; inhibition, % at 20 µM; hit rate 0.26% among 200,000;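 active = tissue-nonspecific alkaline phosphatase inhibition above about 50% at 20 µM in the single-dose screen, limit read from the data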;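 note: 0% = DMSO negative control and 100% = EDTA positive control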
Target sequence (P05186 whole entry, looked up): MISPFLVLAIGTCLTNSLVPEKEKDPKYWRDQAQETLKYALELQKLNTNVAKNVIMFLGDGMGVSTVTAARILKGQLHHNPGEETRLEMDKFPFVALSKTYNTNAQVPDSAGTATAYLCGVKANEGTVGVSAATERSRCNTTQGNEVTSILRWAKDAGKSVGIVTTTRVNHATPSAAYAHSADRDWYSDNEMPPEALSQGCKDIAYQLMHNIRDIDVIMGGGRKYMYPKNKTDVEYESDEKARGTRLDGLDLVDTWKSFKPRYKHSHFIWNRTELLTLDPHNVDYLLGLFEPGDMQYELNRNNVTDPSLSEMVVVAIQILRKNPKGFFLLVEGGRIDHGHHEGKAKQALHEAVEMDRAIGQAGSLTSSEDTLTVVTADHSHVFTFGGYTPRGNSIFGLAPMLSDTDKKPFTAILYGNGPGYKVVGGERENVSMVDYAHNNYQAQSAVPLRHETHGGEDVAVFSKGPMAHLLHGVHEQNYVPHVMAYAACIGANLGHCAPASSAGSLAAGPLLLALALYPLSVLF
TNAP inh hi DEA = TNAP (human) inhibition, high acceptor | P05186 | purified TNAP, CDP-star luminescence, 1 M DEA | inhibition, % at 20 µM | hit rate 0.03% among 200,000;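 active = over 50% inhibition of tissue-nonspecific alkaline phosphatase at 20 µM in the single-dose screen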;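 note: plate controls were DMSO wells for no effect and EDTA-quenched wells as full inhibition for full effect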
TNAP act hiacc = TNAP (human) activation, high acceptor. P05186. purified TNAP, CDP-star luminescence, 1 M DEA, 30 min; hits give high values; 0 = EDTA background, 1 = DMSO-only activity. activation factor at 20 µM. 200,000 tested, under 10 active. AID 1136;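 active = activation factor at least 2 at 20 µM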
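Test system – human TNAP · Doses – 20 µM single point · Incubation – 30 min, room temperature · Signal – luminescent substrate turnover signal · Read-out basis – activation factor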
bCat KO growth = beta-catenin-lacking colon tumor cell growth suppression; hit rate 1.5% among 140,000; viability, % at 10 µM; HCT116 beta-catenin knockout viability, CellTiter-Glo, 60 h; hits give low values; AID 818;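 active = viability at or under a set limit, the compound median less 4 SD, cut at about 6% in these data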;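 note: 0% = Hyamine 1622 control at 20 µM and 100% = untreated cell control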
HCT116 PTEN-null = suppresses growth of cells with PTEN deletion. HCT116 PTEN-null viability, CellTiter-Glo, 60 h; hits give low values. viability, % at 10 µM. hit rate 1.2% among 140,000. AID 827;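 active = viability at or below a set limit, 4 SD under the median of all tested compounds, cut at about 3.7% in these data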;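 note: PTEN knockout HCT116 line with beta catenin targeted HCT116 as companion control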
Lmaj promast = reduces viability of Leishmania major promastigotes | resazurin fluorescence viability | inhibition, % at 10 µM | hit rate 9% among 200,000; in the data active = inhibition above about 50%;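 note: promastigotes grown with compound for 44 hours at 28 °C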
Numbers without * were called inactive; x = no result given.

SMILES | TNAP inh no acc | TNAP inh hi DEA | TNAP act hiacc | bCat KO growth | HCT116 PTEN-null | Lmaj promast
CCO[C@H]1OC(C(=O)N2CCN(Cc3ccc4c(c3)OCO4)CC2)=C[C@@H](C2CC2)[C@@H]1CCCO | -3 | -4 | 1 | x | x | 77*
COc1ccc(-c2c[n+]3c(n2-c2c(C)n(C)n(-c4ccccc4)c2=O)CCCCC3)cc1 | -8 | -6 | 1.1 | x | x | -8
CCCN(CCC)C(C)C(=O)NCC1(c2ccccc2)CCCC1 (stereo unspecified) | -5 | -6 | 1.1 | x | x | 11
COC(=O)CSc1cc(SCC(=O)OC)c(C#N)c(SCC(=O)OC)c1 | -5 | -8 | 1.1 | 96 | 107 | 64*
O=[N+]([O-])c1ccc(/C=N/NC(=S)Nc2ccccc2)o1 | -54 | 6 | 0.9 | 61 | 48 | 50*
CC(OC(=O)c1cccc(N2C(=O)c3ccccc3C2=O)c1)C(=O)Nc1ccc(N(C)C)cc1 (stereo unspecified) | -11 | -5 | 1 | 100 | 95 | 56*
CCn1nc(C)c(CN2CCCC(C(=O)c3cccc(OC(C)C)c3)C2)c1C (stereo unspecified) | -8 | -3 | 1 | x | x | 86*
O=C(CCc1ccccc1)NC(NC(=S)Nc1cccc(Cl)c1)C(Cl)(Cl)Cl (stereo unspecified) | -8 | -6 | 1.1 | 100 | 96 | 1
Nc1nccc(-c2ccc(-n3cccc3)cc2)n1 | -6 | -4 | 1 | x | x | 1
OCCNCCCCSc1ccc(Cl)cc1 | -3 | -6 | 1.1 | x | x | 96*
COc1ccc(CNc2cc(NCCCO)c([N+](=O)[O-])c3nonc23)cc1 | -11 | 2 | 1 | x | x | 67*
COc1cccc(N=Nc2c(N)[nH]n3c(=O)c4c(nc23)CCCC4)c1 | -103 | 17 | 0.8 | x | x | 74*
Cc1onc(-c2ccccc2Cl)c1C(=O)Nc1cccc(-c2nc3ncccn3c2C)c1 | -12 | -3 | 1 | 100 | 99 | 14
CC(Nc1cccc(F)c1)C(=O)Nc1ccc(S(N)(=O)=O)cc1 (stereo unspecified) | -9 | -5 | 1.1 | x | x | 10
CN1CCN(S(=O)(=O)c2ccc(-c3ccccc3)cc2)CC1 | 1 | -4 | 1 | 97 | 103 | 86*
CSc1cccc(CN2CCN(Cc3ccccc3)C(CCO)C2)c1 (stereo unspecified) | -3 | -3 | 1 | x | x | 84*
CC(C)[C@H](NC(=O)c1ccccc1)C(=O)OCC(=O)N1CC2(C)CC1CC(C)(C)C2 (stereo partly specified) | -23 | -2 | 1 | 97 | 89 | 53*
Cc1ccc(-c2nn(CC(=O)NCc3ccco3)c(=O)c3ccccc23)cc1 | -8 | -3 | 1 | 5.2* | 7 | -5
CCOP(=O)(OCC)C(Nc1cccc(C(F)(F)F)c1)c1ccc(C)cc1 (stereo unspecified) | -15 | -4 | 1 | 84 | 71 | 59*
COC(=O)c1cc(OC)c(OC)cc1NCC(=O)Nc1cccc(C(F)(F)F)c1 | -16 | 0 | 1 | 76 | 69 | 74*
CCOc1ccc(N2C(=O)CC(N3CCN(c4ccc(C(=O)c5ccncc5)cc4)CC3)C2=O)cc1 (stereo unspecified) | x | x | x | x | x | 77*
COc1ccc(C)cc1NC(=O)C1CCN(C(=O)Cc2ccccc2)CC1 | 4 | 0 | 1 | x | x | -2
CCOC(=O)c1ccc(NC(=O)COc2ccccc2OC)cc1 | -6 | 0 | 1 | 114 | 99 | 3
COc1ccc(Cl)cc1-c1nc(-c2ccc(NC(=O)c3cccs3)cc2)no1 | 22 | 0 | 1 | 3.3* | 2.5* | 65*
OCCN1CCN(C(=S)NCCc2ccccc2)CC1 | -11 | 4 | 1 | 108 | 117 | 3
SMILES | TNAP inh no acc | TNAP inh hi DEA | TNAP act hiacc | bCat KO growth | HCT116 PTEN-null | Lmaj promast
COCCSc1nnc(NC(=O)c2ccc([N+](=O)[O-])cc2)s1 | -8 | 0 | 1 | x | x | 0
N#C/C(=N\Nc1cccc(F)c1)C(=N)N1CCCCCC1 | 4 | 1 | 1 | x | x | 29
CCN(CC)S(=O)(=O)c1ccc(N2CCCCC2)c(C(=O)Nc2ccccc2N2CCOCC2)c1 | 0 | 4 | 1 | 20 | 30 | 40
O=C(CCCCCNc1nc(=S)[nH]c2ccccc12)N1CCN(c2ccccn2)CC1 | -2 | 0 | 1 | 57 | 44 | 57*
CCCC(C)NC(=O)COc1ccc(S(=O)(=O)N2CCCC2)cc1 (stereo unspecified) | -6 | -4 | 1 | x | x | -2
O=C(CCN1C(=O)c2cccc3cccc(c23)C1=O)NCc1ccco1 | -6 | -6 | 1.1 | x | x | -2
CCN1CCCC1CNCc1cccc(OC)c1OCc1ccc(F)cc1 (stereo unspecified) | -10 | 1 | 1 | 76 | 90 | 63*
C[C@@H](c1ncncc1F)[C@](O)(Cn1cncn1)c1ccc(F)cc1F | -5 | -2 | 1 | x | x | x
CC(=O)Nc1ccc(S(=O)(=O)N2CCN(Cc3cccs3)CC2)cc1 | -1 | -4 | 1 | x | x | -1
CS(=O)(=O)N(CC(=O)Nc1ccccc1C(=O)NCCc1ccccc1)c1ccc2c(c1)OCCO2 | -12 | -2 | 1 | 64 | 75 | 99*
Cc1cccc(-n2c(SCC(=O)NCc3ccc4c(c3)OCO4)nc3ccccc3c2=O)c1 | -7 | -5 | 1 | 85 | 89 | 96*
N#Cc1cnc(N)c(Br)c1 | -16 | -6 | 1.1 | x | x | -4
Cc1nn(C)c(C)c1CS(=O)(=O)c1ccccc1 | -3 | -2 | 1 | x | x | -2
CCOC(=O)c1ccc(NC(=O)COc2ccccc2CNC2CCCC2)cc1 | -33 | -7 | 1.1 | x | x | 100*
Cc1ccc(NC(=O)/C(C#N)=C(\N)C(Cl)(Cl)Cl)nc1 | -10 | -3 | 1 | x | x | 100*
O=C(Nc1ccc(Br)c(C(F)(F)F)c1)c1ccccc1 | -7 | 4 | 1 | 40 | 36 | 61*
CC(=O)N1CCN(c2ccc(S(=O)(=O)N3CCCCC3)cn2)CC1 | -7 | -7 | 1.1 | 89 | 91 | 0
N#CC1=C(N)N(c2ncn[nH]2)C2=C(C(=O)CCC2)C1c1ccccc1 (stereo unspecified) | -3 | 0 | 1 | x | x | -7
C=CCn1c(SCC(=O)NC(=O)c2cccc([N+](=O)[O-])c2)nnc1-c1ccccc1F | -4 | -7 | 1.1 | 96 | 94 | -5
Cc1c(C#N)c(N=CN(C)C)c(C(=O)c2ccccc2)n1-c1ccc(Br)cc1 | -20 | -3 | 1 | 60 | 63 | -4
CCc1nc2c(cnn2-c2ccc(Cl)cc2)c(=O)n1-c1ccc(OC)cc1 | -13 | -3 | 1 | 79 | 76 | 17
CC(OCCN1CCCC1)(c1ccc(F)cc1)c1ccc(F)cc1 | -8 | -9 | 1.1 | 52 | 52 | 100*
Cn1ccnc1SCC(=O)Nc1ccc2c(c1)OC(F)(F)O2 | 3 | -4 | 1 | x | x | -5
